Source: ChEMBL document CHEMBL1671853, “Decrease of atazanavir and lopinavir plasma concentrations in a boosted double human immunodeficiency virus protease inhibitor salvage regimen” (Antimicrob Agents Chemother, 2008)

Legend:
[1] = Cmax in HIV-1 infected patient at 100 mg, po bid coadministered with 400 mg, po bid of Lopinavir and NRTI; type: ADME, organism-based; design: dose 100 mg, route oral; details: human, in vivo
Procedure, shortened: (§1)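 HIV-1-infected adults on LPV-RTV gel capsules plus NRTI (n = 17, matched pairs) at steady state after at least 2 weeks of therapy, under a standardized routine TDM protocol with food of approximately 2,500 kJ (21% fat). Plasma sampled predose and at 1, 2, 4, 6, 9 and 12 h. Concentrations by validated LC-MS/MS; noncompartmental parameters given as geometric means (90% CI).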

[2] = Half life in HIV-1 infected patient at 100 mg, po bid coadministered with 300 mg, po qd of atazanavir and NRTI; details: human, in vivo
[3] = tested on: Homo sapiens; test: Apparent oral clearance in HIV-1 infected patient at 100 mg, po qd coadministered with 300 mg, po qd of atazanavir and NRTI; details: in vivo
[4] = AUC in HIV-1 infected patient at 100 mg, po qd coadministered with 300 mg, po qd of atazanavir and NRTI; details: human, plasma
[5] = Cmax in HIV-1 infected patient at 100 mg, po qd coadministered with 300 mg, po qd of atazanavir and NRTI; details: human, in vivo
[6] = AUC in HIV-1 infected patient at 100 mg, po bid coadministered with 400 mg, po bid of Lopinavir and NRTI; type: ADME, organism-based; details: human, plasma; procedure, shortened: as §1
[7] = Half life in HIV-1 infected patient at 100 mg, po bid coadministered with 400 mg, po bid of Lopinavir and NRTI; details: human, in vivo
[8] = tested on: Homo sapiens; test: Apparent oral clearance in HIV-1 infected patient at 100 mg, po bid coadministered with 400 mg, po bid of Lopinavir and NRTI; type: ADME, organism-based; details: in vivo; procedure, shortened: as §1
[9] = Cmax in HIV-1 infected patient at 100 mg, po bid coadministered with 400 mg, po bid of Lopinavir and 300 mg, po qd of atazanavir; type: ADME, organism-based; design: dose 100 mg, route oral; details: human, in vivo
Procedure, shortened: (§2)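 Retrospective steady-state TDM data from HIV-1-infected adults (n = 17 per group, matched for sex, age, ethnicity and body weight), taken after at least 2 weeks on therapy. Plasma sampled before dosing and at 1, 2, 4, 6, 9, 12 and 24 h, with food of approximately 2,500 kJ (21% fat). Drug levels measured by validated LC-MS/MS; parameters from noncompartmental analysis; geometric means (90% CI).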

[10] = AUC in HIV-1 infected patient at 100 mg, po bid coadministered with 400 mg, po bid of Lopinavir and 300 mg, po qd of atazanavir; type: ADME, organism-based; details: human, plasma; procedure, shortened: as §2
[11] = Cmax in HIV-1 infected patient at 300 mg, po qd coadministered with 100 mg of ritonavir, po qd and NRTI; type: ADME, organism-based; design: dose 300 mg, route oral; details: human, in vivo; procedure, shortened: as §2
[12] = AUC in HIV-1 infected patient at 300 mg, po qd coadministered with 100 mg of ritonavir, po qd and NRTI; type: ADME, organism-based; details: human, plasma; procedure, shortened: as §2
[13] = Half life in HIV-1 infected patient at 300 mg, po qd coadministered with 400 mg, po bid and 100 mg, po bid of Lopinavir and ritonavir respectively; type: ADME, organism-based; details: human, in vivo; procedure, shortened: as §2
[14] = Cmax in HIV-1 infected patient at 300 mg, po qd coadministered with 400 mg, po bid and 100 mg, po bid of Lopinavir and ritonavir respectively; type: ADME, organism-based; design: dose 300 mg, route oral; details: human, in vivo; procedure, shortened: as §2
[15] = Half life in HIV-1 infected patient at 300 mg, po qd coadministered with 100 mg of ritonavir, po qd and NRTI; type: ADME, organism-based; details: human, in vivo; procedure, shortened: as §2
[16] = Apparent oral clearance in HIV-1 infected patient at 300 mg, po qd coadministered with 400 mg, po bid and 100 mg, po bid of Lopinavir and ritonavir respectively; type: ADME, organism-based; details: human, in vivo; procedure, shortened: as §2
[17] = Oral clearance in HIV-1 infected patient at 300 mg, po qd coadministered with 100 mg of ritonavir, po qd and NRTI; type: ADME, organism-based; details: human, in vivo; procedure, shortened: as §2
[18] = AUC in HIV-1 infected patient at 300 mg, po qd coadministered with 400 mg, po bid and 100 mg, po bid of Lopinavir and ritonavir respectively; type: ADME, organism-based; details: human, plasma; procedure, shortened: as §2
[19] = Apparent oral clearance in HIV-1 infected patient at 400 mg, po bid coadministered with 100 mg, po bid of ritonavir with NRTI; type: ADME, organism-based; details: human, in vivo; procedure, shortened: as §1
[20] = Half life in HIV-1 infected patient at 400 mg, po bid coadministered with 100 mg, po bid of ritonavir and 300 mg, po qd of atazanavir; type: ADME, organism-based; details: human, in vivo; procedure, shortened: as §2
[21] = AUC in HIV-1 infected patient at 400 mg, po bid coadministered with 100 mg, po bid of ritonavir and NRTI; type: ADME, organism-based; details: human, plasma; procedure, shortened: as §1
[22] = Cmax in HIV-1 infected patient at 400 mg, po bid coadministered with 100 mg, po bid of ritonavir and NRTI; type: ADME, organism-based; design: dose 400 mg, route oral; details: human, in vivo; procedure, shortened: as §1
[23] = Apparent oral clearance in HIV-1 infected patient at 400 mg, po bid coadministered with 100 mg, po bid of ritonavir and 300 mg, po qd of atazanavir; type: ADME, organism-based; details: human, in vivo; procedure, shortened: as §2
[24] = AUC in HIV-1 infected patient at 400 mg, po bid coadministered with 100 mg, po bid of ritonavir and 300 mg, po qd of atazanavir; type: ADME, organism-based; details: human, plasma; procedure, shortened: as §2
[25] = Half life in HIV-1 infected patient at 400 mg, po bid coadministered with 100 mg, po bid of ritonavir and NRTI; type: ADME, organism-based; details: human, in vivo; procedure, shortened: as §1
[26] = Cmax in HIV-1 infected patient at 400 mg, po bid coadministered with 100 mg, po bid of ritonavir and 300 mg, po qd of atazanavir; type: ADME, organism-based; design: dose 400 mg, route oral; details: human, in vivo; procedure, shortened: as §2

CC(C)c1nc(CN(C)C(=O)N[C@H](C(=O)N[C@@H](Cc2ccccc2)C[C@H](O)[C@H](Cc2ccccc2)NC(=O)OCc2cncs2)C(C)C)cs1 [RITONAVIR]
Cmax [1]: 525 ng/mL | half-life [2]: 275 min | CL/F [3]: 199 mL/min | AUC [4]: 7770 ng·h/mL | Cmax [5]: 869 ng/mL | AUC [6]: 3580 ng·h/mL | half-life [7]: 242 min | CL/F [8]: 440 mL/min | Cmax [9]: 468 ng/mL | AUC [10]: 3290 ng·h/mL

COC(=O)N[C@H](C(=O)N[C@@H](Cc1ccccc1)[C@@H](O)CN(Cc1ccc(-c2ccccn2)cc1)NC(=O)[C@@H](NC(=O)OC)C(C)(C)C)C(C)(C)C [ATAZANAVIR]
Cmax [11]: 2740 ng/mL | AUC [12]: 30300 ng·h/mL | half-life [13]: 467 min | Cmax [14]: 2260 ng/mL | half-life [15]: 433 min | CL/F [16]: 185 mL/min | CL/F [17]: 154 mL/min | AUC [18]: 26400 ng·h/mL

Cc1cccc(C)c1OCC(=O)N[C@@H](Cc1ccccc1)[C@@H](O)C[C@H](Cc1ccccc1)NC(=O)[C@H](C(C)C)N1CCCNC1=O [LOPINAVIR]
CL/F [19]: 99 mL/min | half-life [20]: 394 min | AUC [21]: 59700 ng·h/mL | Cmax [22]: 6850 ng/mL | CL/F [23]: 133 mL/min | AUC [24]: 48500 ng·h/mL | half-life [25]: 493 min | Cmax [26]: 5250 ng/mL
